Calls of active or inactive are those of the source. The calls are words filed in the database; no cut-off is given here.
Tests used:
[1] = test system: LOX IMVI; assay: (§1) Growth inhibition of human LOXIMVI cells at 10 uM after 48 hrs by sulforhodamine B assay; type: functional
Method in brief: (§2)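 NCI-60 primary screen: cells given a single 10 µM dose under 48 h continuous exposure. Growth/viability estimated by sulforhodamine B protein assay. Reported as percent growth of treated cells (mean graph), expressed as percent growth inhibition.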

[2] = test system: ACHN; assay: Growth inhibition of human ACHN cells at 10 uM after 48 hrs by sulforhodamine B assay; type: functional; settings: for inhibition of growth at 10 µM: read-out: GI; method in brief: as §2
[3] = test system: UO-31; assay: (§3) Growth inhibition of human UO31 cells at 10 uM after 48 hrs by sulforhodamine B assay; type: functional; method in brief: as §2
[4] = test system: K562; assay: Growth inhibition of human K562 cells at 10 uM after 48 hrs by sulforhodamine B assay; type: functional; settings: K562, 48 h, read-out: GI; method in brief: as §2
[5] = Growth inhibition of human HOP92 cells at 10 uM after 48 hrs by sulforhodamine B assay; type: functional; settings: HOP-92, 48 h, read-out: GI; method in brief: as §2
[6] = test system: OVCAR-4; assay: (§4) Growth inhibition of human OVCAR4 cells at 10 uM after 48 hrs by sulforhodamine B assay; type: functional; method in brief: as §2
[7] = test system: CCRF-CEM; assay: Growth inhibition of human CCRF-CEM cells at 10 uM after 48 hrs by sulforhodamine B assay; type: functional; settings: read-out: GI; method in brief: as §2
[8] = test system: Hs-578T; assay: (§5) Growth inhibition of human Hs 578T cells at 10 uM after 48 hrs by sulforhodamine B assay; type: functional; method in brief: as §2
[9] = Growth inhibition of human MOLT4 cells at 10 uM after 48 hrs by sulforhodamine B assay; type: functional; settings: MOLT-4, 48 h, read-out: GI; method in brief: as §2
[10] = test system: CAKI-1; assay: Growth inhibition of human CAKI-1 cells at 10 uM after 48 hrs by sulforhodamine B assay; type: functional; settings: for inhibition of growth at 10 µM: CAKI-1, 48 h, read-out: GI; method in brief: as §2
[11] = Growth inhibition of human UACC62 cells at 10 uM after 48 hrs by sulforhodamine B assay; type: functional; settings: UACC-62, 48 h, read-out: GI; method in brief: as §2
[12] = test system: SK-MEL-5; assay: Growth inhibition of human SK-MEL-5 cells at 10 uM after 48 hrs by sulforhodamine B assay; type: functional; settings: SK-MEL-5, 48 h, read-out: GI; method in brief: as §2
[13] = Growth inhibition of human HCT15 cells at 10 uM after 48 hrs by sulforhodamine B assay; type: functional; settings: HCT-15, 48 h, read-out: GI; method in brief: as §2
[14] = test system: MDA-MB-468; assay: Growth inhibition of human MDA-MB-468 cells at 10 uM after 48 hrs by sulforhodamine B assay; type: functional; settings: for inhibition of growth at 10 µM: MDA-MB-468, 48 h, read-out: GI; method in brief: as §2
[15] = test system: T47D; assay: Growth inhibition of human T47D cells at 10 uM after 48 hrs by sulforhodamine B assay; type: functional; settings: read-out: GI; method in brief: as §2
[16] = Growth inhibition of human PC3 cells at 10 uM after 48 hrs by sulforhodamine B assay; type: functional; settings: PC-3, 48 h, read-out: GI; method in brief: as §2
[17] = test system: HL-60(TB); assay: Growth inhibition of human HL-60(TB) cells at 10 uM after 48 hrs by sulforhodamine B assay; type: functional; settings: for inhibition of growth at 10 µM: HL-60, 48 h, read-out: GI
Method in brief: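 NCI-60 one-dose primary screen, HL-60(TB) within the leukemia subpanel. Single 10 µM concentration, 48 h continuous exposure. Growth estimated by sulforhodamine B protein assay. Percent growth of treated cells expressed as percentage growth inhibition (GI%).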

[18] = test system: HCT-116; assay: (§6) Growth inhibition of human HCT116 cells at 10 uM after 48 hrs by sulforhodamine B assay; type: functional; method in brief: as §2
[19] = test system: U-251; assay: Growth inhibition of human U251 cells at 10 uM after 48 hrs by sulforhodamine B assay; type: functional; settings: for inhibition of growth at 10 µM: U-251, 48 h, read-out: GI; method in brief: as §2
[20] = test system: A498; assay: Growth inhibition of human A498 cells at 10 uM after 48 hrs by sulforhodamine B assay; type: functional; settings: A498, 48 h, read-out: GI; method in brief: as §2
[21] = Growth inhibition of human RPMI8226 cells at 10 uM after 48 hrs by sulforhodamine B assay; type: functional; settings: RPMI-8226, 48 h, read-out: GI; method in brief: as §2
[22] = test system: SNB-75; assay: Growth inhibition of human SNB75 cells at 10 uM after 48 hrs by sulforhodamine B assay; type: functional; settings: for inhibition of growth at 10 µM: SNB-75, 48 h, read-out: GI; method in brief: as §2
[23] = test system: NCI-H522; assay: Growth inhibition of human NCI-H522 cells at 10 uM after 48 hrs by sulforhodamine B assay; type: functional; settings: NCI-H522, 48 h, read-out: GI; method in brief: as §2
[24] = test system: IGROV-1; assay: Growth inhibition of human IGROV1 cells at 10 uM after 48 hrs by sulforhodamine B assay; type: functional; settings: IGROV-1, 48 h, read-out: GI; method in brief: as §2
[25] = test system: EKVX; assay: (§7) Growth inhibition of human EKVX cells at 10 uM after 48 hrs by sulforhodamine B assay; type: functional; method in brief: as §2
[26] = as §1; type: functional; settings: LOX IMVI, read-out: GI; method in brief: as §2
[27] = as §3; type: functional; settings: UO-31, 48 h, read-out: GI; method in brief: as §2
[28] = Antioxidant activity assessed as DPPH radical scavenging activity at 10^-3 M incubated for 30 mins by spectrophotometry; type: physicochemical; settings: 0.5 h, 1000 µM
Method in brief: (§8)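 Compound at 10^-3 or 10^-4 M mixed with methanolic DPPH (0.1 mL of 1 mM stock; 3 mL total volume), shaken, kept in the dark 30 min at room temperature. Absorbance read at 517 nm. Scavenging (%) = (A_control − A_sample)/A_control × 100, where the control is DPPH in methanol alone. BHT served as reference antioxidant. Triplicate, mean ± SD of three independent experiments.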

[29] = Antioxidant activity assessed as DPPH radical scavenging activity at 10^-4 M incubated for 30 mins by spectrophotometry; type: physicochemical; settings: 0.5 h, 100 µM; method in brief: as §8
[30] = as §4; type: functional; settings: OVCAR-4, 48 h, read-out: GI; method in brief: as §2
[31] = as §5; type: functional; settings: read-out: GI; method in brief: as §2
[32] = as §6; type: functional; settings: HCT-116, 48 h, read-out: GI; method in brief: as §2
[33] = as §7; type: functional; settings: read-out: GI; method in brief: as §2

| Structure (SMILES) | inhibition of growth at 10 µM [2] | inhibition of growth at 10 µM [4] | inhibition of growth at 10 µM [5] | inhibition of growth at 10 µM [7] | inhibition of growth at 10 µM [9] | inhibition of growth at 10 µM [10] | inhibition of growth at 10 µM [11] | inhibition of growth at 10 µM [12] | inhibition of growth at 10 µM [13] | inhibition of growth at 10 µM [15] | inhibition of growth at 10 µM [16] | inhibition of growth at 10 µM [20] | inhibition of growth at 10 µM [21] | inhibition of growth at 10 µM [23] | inhibition of growth at 10 µM [24] | inhibition of growth at 10 µM [27] | inhibition of growth at 10 µM [17] | inhibition of growth at 10 µM [32] | inhibition of growth at 10 µM [22] | inhibition of growth at 10 µM [33] | further results |
| --- | --- | --- | --- | --- | --- | --- | --- | --- | --- | --- | --- | --- | --- | --- | --- | --- | --- | --- | --- | --- | --- |
| CC1CCCc2c1nc1[nH]c(=S)n(-c3ccccc3)c(=N)c1c2-c1cccn1C (stereo unspecified) | 12.3% | 12.1% | 23.6% | 15.6% | 23.8% | 13.8% | 18.4% | 16.3% | 14.1% | 19.3% | 12.5% | 8.6% | 47.6% | 21.5% | 10.6% |  |  |  |  |  | growth inhibition (GI) [1]: inactive; growth inhibition (GI) [3]: inactive; growth inhibition (GI) [6]: inactive; growth inhibition (GI) [8]: inactive; inhibition of growth at 10 µM [14]: 11.4%; growth inhibition (GI) [17]: inactive; growth inhibition (GI) [18]: inactive; growth inhibition (GI) [19]: inactive; growth inhibition (GI) [22]: inactive; growth inhibition (GI) [25]: inactive |
| CC1CCCc2c1nc(NC(=S)NC(=O)c1ccccc1)c(C#N)c2-c1cccn1C (stereo unspecified) | 31.4% | 33.5% | 32% | 27.5% | 31.4% | 31.9% | 24.7% | 12.8% | 20.1% | 40.6% | 28.4% | 22.6% | 36.7% | 22.4% | 38.8% | 51.4% | 35.9% | 19.5% | 31.9% | 14.2% | inhibition of growth at 10 µM [26]: 29.6%; inhibition (INH) [28]: 23%; inhibition (INH) [29]: 11%; inhibition of growth at 10 µM [30]: 27.6%; inhibition of growth at 10 µM [31]: 38.1%; inhibition of growth at 10 µM [14]: 32.7%; inhibition of growth at 10 µM [19]: 15.8% |
| CCSc1nc(N)c2c(-c3cccn3C)c3c(nc2n1)C(C)CCC3 (stereo unspecified) | 11.9% | 37.4% | 28.7% | 21.6% | 42.3% | 21.7% | 24.1% | 13.1% | 10.8% | 54.2% | 57.1% | 26.5% | 68.5% | 33.8% | 35.3% | 45.8% | 25.8% | 35.3% | 21.4% | 34.1% | inhibition of growth at 10 µM [26]: 12.9%; inhibition (INH) [28]: 28%; inhibition (INH) [29]: 16%; inhibition of growth at 10 µM [30]: 23.4%; inhibition of growth at 10 µM [31]: 15.2%; inhibition of growth at 10 µM [14]: 15.4%; inhibition of growth at 10 µM [19]: 16.7% |
| CC1CCCc2c1nc1ncn(N)c(=N)c1c2-c1cccn1C (stereo unspecified) |  | 18.3% | 11.3% | 30.1% | 29.2% |  | 16.9% | 10.5% | 13.4% | 17.5% | 20.4% | 14.6% | 38.6% | 10.4% | 12.4% | 7.3% | 11.6% | 11.7% | 10.7% | 16.2% | growth inhibition (GI) [1]: inactive; growth inhibition (GI) [2]: inactive; growth inhibition (GI) [6]: inactive; inhibition of growth at 10 µM [31]: 10.7%; growth inhibition (GI) [10]: inactive; growth inhibition (GI) [14]: inactive; growth inhibition (GI) [19]: inactive |
| CC1CCCc2c1nc1[nH]c(=S)nc(N)c1c2-c1cccn1C (stereo unspecified) | 15.2% | 29.6% | 36.4% | 26.7% | 32.6% |  | 23.5% | 18.4% | 13.4% | 40.1% | 19.8% | 41.3% | 51.9% | 29.7% | 34.4% | 34.7% | 33.2% | 22.6% | 17.5% | 18.9% | inhibition of growth at 10 µM [26]: 10.7%; inhibition (INH) [28]: 26%; inhibition (INH) [29]: 14%; inhibition of growth at 10 µM [30]: 13.8%; growth inhibition (GI) [8]: inactive; growth inhibition (GI) [10]: inactive; growth inhibition (GI) [14]: inactive; inhibition of growth at 10 µM [19]: 21.4% |

— ChEMBL document CHEMBL3407457, “Microwave-assisted synthesis of certain pyrrolylpyridines, some derived ring systems and their evaluation as anticancer and antioxidant agents” (Eur J Med Chem, 2015)
